Calls of active or inactive are those of the source. The rule behind the calls is not given here.
Legend:
HT-29 [1] = test: Cytotoxicity against human HT-29 cells after 96 hrs under hypoxic condition by MTT assay; type: functional, cell-based; conditions: Homo sapiens, HT-29, 96 h; read-out: IC50
Summary of the method: (§1)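 MTT viability assay in HT-29 (high CA IX) and MDA-MB-231 (normal CA IX) cells under normoxic and hypoxic conditions; IC50 values reported.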

HT-29 [2] = test: Cytotoxicity against human HT-29 cells after 96 hrs under normoxic condition by MTT assay; type: functional, cell-based; conditions: Homo sapiens, HT-29, 96 h; read-out: IC50; summary of the method: as §1
MDA-MB-231 [3] = test: Cytotoxicity against human MDA-MB-231 cells after 96 hrs under hypoxic condition by MTT assay; type: functional, cell-based; conditions: Homo sapiens, MDA-MB-231, 96 h; read-out: IC50; summary of the method: as §1
MDA-MB-231 [4] = test: Cytotoxicity against human MDA-MB-231 cells after 96 hrs under normoxic condition by MTT assay; type: functional, cell-based; conditions: Homo sapiens, MDA-MB-231, 96 h; read-out: IC50; summary of the method: as §1
HT-29 [5] = test: Cell cycle arrest in human HT-29 cells assessed as accumulation at G0/G1 phase at 2.5 uM after 48 hrs by RNase/propidium iodide staining-based flow cytometric analysis (reference value: 70.48%); type: functional
HT-29 [6] = test: Cell cycle arrest in human HT-29 cells assessed as accumulation at G0/G1 phase at 5 uM after 48 hrs by RNase/propidium iodide staining-based flow cytometric analysis (reference value: 70.48%); type: functional
HT-29 [7] = test: Cell cycle arrest in human HT-29 cells assessed as accumulation at G0/G1 phase at 10 uM after 48 hrs by RNase/propidium iodide staining-based flow cytometric analysis (reference value: 70.48%); type: functional
HT-29 [8] = test: Cell cycle arrest in human HT-29 cells assessed as accumulation at G0/G1 phase at 20 uM after 48 hrs by RNase/propidium iodide staining-based flow cytometric analysis (reference value: 70.48%); type: functional
HT-29 [9] = test: Induction of morphological changes in human HT-29 cells assessed as reduction in cell volume after 96 hrs; type: functional, cell-based
HT-29 [10] = test: Induction of morphological changes in human HT-29 cells assessed as reduction in cell number after 96 hrs; type: functional, cell-based
HT-29 [11] = test: Cell cycle arrest in human HT-29 cells assessed as accumulation at sub-G1 phase at 10 uM by RNase/propidium iodide staining-based flow cytometric analysis; type: functional; conditions: TDE = time-dependent effect
Summary of the method: (§2)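 HT-29 cells exposed to 10 µM for different times (up to 72 h); sub-G1 fraction measured by flow cytometry.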

HT-29 [12] = test: Cell cycle arrest in human HT-29 cells assessed as accumulation at sub-G1 phase at 10 uM after 48 to 72 hrs by RNase/propidium iodide staining-based flow cytometric analysis; type: functional; summary of the method: as §2
HT-29 [13] = test: Induction of apoptosis in human HT-29 cells assessed as early apoptotic cells at 2.5 uM after 48 hrs by Annexin V-FITC/propidium iodide staining-based flow cytometric analysis (reference value: 0.07%); type: functional
HT-29 [14] = test: Induction of apoptosis in human HT-29 cells assessed as early apoptotic cells at 5 uM after 48 hrs by Annexin V-FITC/propidium iodide staining-based flow cytometric analysis (reference value: 0.07%); type: functional
HT-29 [15] = test: Induction of apoptosis in human HT-29 cells assessed as early apoptotic cells at 10 uM after 48 hrs by Annexin V-FITC/propidium iodide staining-based flow cytometric analysis (reference value: 0.07%); type: functional
HT-29 [16] = test: Induction of mitochondrial membrane potential loss in human HT-29 cells at 20 uM measured after 3 hrs by Rh123 dye-based flow cytometric analysis; type: functional, cell-based
Summary of the method: (§3)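 HT-29 cells exposed to 20 µM for different times, stained with Rh123 for 40 min, trypsinised (0.25%), washed three times in PBS; mitochondrial membrane potential read by flow cytometry.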

HT-29 [17] = test: Antimigratory activity in human HT-29 cells after 72 hrs by wound healing assay; type: functional, cell-based
Summary of the method: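 HT-29 cells plated 48 h before scratching; treated with 0, 0.31, 0.63, 1.25, 2.5 and 5 µM under normoxia; wound imaged by inverted microscope at 0 h and 72 h.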

HT-29 [18] = test: Antimigratory activity in human HT-29 cells at 1.25 to 2.5 uM after 24 hrs by transwell assay; type: functional, cell-based
HT-29 [19] = test: Growth inhibition of human HT-29 cells pretreated with 10 uM liproxstatin-1 for 1 hr followed by 10 uM compound addition and measured after 72 hrs by MTT assay; type: functional, cell-based
[20] = target: Carbonic anhydrase 9 (Homo sapiens) (UniProt Q16790); test: Inhibition of carbonic anhydrase 9 in human HT-29 cells assessed as induction of cellular pH decrease at 10 uM after 24 hrs by BCECF-AM staining-based flow cytometric analysis; type: cell-based
Summary of the method: (§4)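 Intracellular pH in HT-29 cells exposed to 10 µM for 0, 3, 12 and 24 h: stained 40 min with BCECF-AM, trypsinised (0.25%), PBS-washed, fluorescence read by flow cytometry.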

[21] = target: Carbonic anhydrase 9 (Homo sapiens) (UniProt Q16790); test: Inhibition of carbonic anhydrase 9 in human HT-29 cells assessed as induction of cellular pH decrease at 10 uM after 3 to 12 hrs by BCECF-AM staining-based flow cytometric analysis; type: cell-based; summary of the method: as §4
HT-29 [22] = test: Cell cycle arrest in human HT-29 cells assessed as accumulation at sub-G1 phase at 10 uM up to 48 hrs by RNase/propidium iodide staining-based flow cytometric analysis; type: functional; summary of the method: as §2
HT-29 [23] = test: Induction of mitochondrial membrane potential loss in human HT-29 cells at 20 uM measured measured until 24 hrs by Rh123 dye-based flow cytometric analysis; type: functional, cell-based; summary of the method: as §3
HT-29 [24] = test: Induction of ferroptosis in human HT-29 cells at 10 uM after 72 hrs by MTT assay; type: functional, cell-based
HT-29 [25] = test: Growth inhibition of human HT-29 cells pretreated with 5 to 40 uM liproxstatin-1 for 1 hr followed by 10 uM compound addition and measured after 48 hrs by MTT assay

SMILES: Cc1c(Cl)c(=O)oc2cc(OCCn3cc(CO[C@H]4O[C@@H]5O[C@@]6(C)CC[C@H]7[C@H](C)CC[C@@H]([C@H]4C)[C@@]57OO6)nn3)ccc12
- IC50 (HT-29 [1]): 0.17 µM
- IC50 (HT-29 [2]): 1.88 µM
- IC50 (MDA-MB-231 [3]): 7.51 µM
- IC50 (MDA-MB-231 [4]): 18.4 µM
- Activity (HT-29 [5]): 72.28%
- Activity (HT-29 [6]): 76.53%
- Activity (HT-29 [7]): 75.45%
- Activity (HT-29 [8]): 82.22%
- Activity (HT-29 [9]): Dose-dependent effect
- Activity (HT-29 [10]): Dose-dependent effect
- Activity (HT-29 [11]): Tde
- Activity (HT-29 [12]): <=60%
- Activity (HT-29 [13]): 1.7%
- Activity (HT-29 [14]): 4.8%
- Activity (HT-29 [15]): 14.9%
- Activity (HT-29 [16]): Active
- Activity (HT-29 [17]): Dose-dependent effect
- Activity (HT-29 [18]): Active
- growth inhibition (GI) (HT-29 [19]): inactive
- inhibition [20]: Active
- inhibition [21]: Active
- Activity (HT-29 [22]): inactive
- Activity (HT-29 [23]): inactive
- Activity (HT-29 [24]): Active
- growth inhibition (GI) (HT-29 [25]): inactive

— ChEMBL document CHEMBL4152206, “Design, synthesis, cytotoxicity and mechanism of novel dihydroartemisinin-coumarin hybrids as potential anti-cancer agents” (Eur J Med Chem, 2018)
